From ChEMBL document CHEMBL1137907, “Anticancer activity of 3-O-acyl and alkyl-(-)-epicatechin derivatives” (Bioorg Med Chem Lett, 2004)

Legend:
SK-OV-3 = experiment: In vitro inhibitory concentration against SKOV3 cell line in MTT assay was determined after 3 days incubation; format: functional, cell-based; conditions: Homo sapiens, SK-OV-3, 72 h
Method in brief: (§1)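 MTT viability read-out in 96-well format, per Mosmann's method. Values are means of three experiments.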

U373 MG = experiment: In vitro inhibitory concentration against U373MG cell line in MTT assay was determined after 3 days incubation; format: functional, cell-based, U-373MG ATCC; conditions: Homo sapiens, 72 h; method in brief: as §1
PC-3 = experiment: In vitro inhibitory concentration against PC-3 cell line in MTT assay was determined after 3 days incubation; format: functional, cell-based; conditions: Homo sapiens, PC-3, 72 h; method in brief: as §1

Row | Compound | IC50 (SK-OV-3) [µM] | IC50 (PC-3) [µM] | IC50 (U373 MG) [µM]
1 | Oc1cc(O)c2c(c1)O[C@H](c1ccc(O)c(O)c1)[C@H](O)C2 [(-)-EPICATECHIN] | > 500 | > 500 | > 500
2 | O=C(O[C@@H]1Cc2c(O)cc(O)cc2O[C@@H]1c1ccc(O)c(O)c1)c1cc(O)c(O)c(O)c1 [EPICATECHIN GALLATE] | 185 | 168 | 157
3 | O=C(O[C@@H]1Cc2c(O)cc(O)cc2O[C@@H]1c1ccc(O)c(O)c1)c1ccc(OC(F)(F)F)cc1 | 47.3 | 45.2 | 50.3
4 | COc1cc(CO[C@@H]2Cc3c(O)cc(O)cc3O[C@@H]2c2ccc(O)c(O)c2)cc(OC)c1OC | 38.2 | 32.5 | 29.8

Continued by falling IC50 (SK-OV-3), values first:

Row | IC50 (SK-OV-3) [µM] | IC50 (PC-3) [µM] | Compound | IC50 (U373 MG) [µM]
5 | 78.2 | 58.7 | O=C(O[C@@H]1Cc2c(O)cc(O)cc2O[C@@H]1c1ccc(O)c(O)c1)c1cc(F)cc(F)c1 | 64.5
6 | 61 | 71.9 | O=C(O[C@@H]1Cc2c(O)cc(O)cc2O[C@@H]1c1ccc(O)c(O)c1)c1cc(F)c(F)c(F)c1 | 59.2
7 | 50.1 | 51.3 | COc1cc(C(=O)O[C@@H]2Cc3c(O)cc(O)cc3O[C@@H]2c2ccc(O)c(O)c2)cc(OC)c1OC | 57.2
